From article PMC2114617 (The Journal of Cell Biology, 1986)

Legend:
B16-F10 melanoma cells [1] = experiment: Inhibition of B16-F10 melanoma cell spreading on fibronectin; format: cell-based, murine; conditions: data not shown
Procedure, shortened: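 Wells coated 60 min at room temperature with human plasma fibronectin (4 μg/ml) in PBS+, then blocked 30 min with heat-denatured BSA. Test peptide in PBS+ was added, with or without 5 μg/ml mAb333. Cells were fixed and %-spread scored by phase contrast (300 cells/well).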

B16-F10 melanoma cells [2] = experiment: Inhibition of B16-F10 melanoma cell spreading on CS5; format: cell-based, murine; conditions: CS5 substrate; data not shown
BHK fibroblasts = experiment: Spreading of BHK fibroblasts on fibronectin or its tryptic fragments; format: cell-based, hamster; conditions: substrate-coated protein
Procedure, shortened: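 Wells were coated 60 min at room temperature with human plasma fibronectin or its purified tryptic fragments (90-98% pure), with coating levels expressed in nM. Wells were blocked with heat-denatured BSA.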

Substance | Inhibition of B16-F10 spreading on fibronectin at concentrations up to 1 mg/ml (B16-F10 melanoma cells [1]) | other results
Arg-Gly-Pro-Phe-Pro-lle [RGPFPI] | completely inactive | 
SDGR |  | Inhibition of B16-F10 spreading on CS5 (B16-F10 melanoma cells [2]): more active than GRGDS
Thr-Lys-Pro- Arg [TKPR] | completely inactive | 
fibronectin |  | Spreading of BHK cells on fibronectin and fragments (BHK fibroblasts): spread equally well
GRGD |  | Inhibition of B16-F10 spreading on CS5 (B16-F10 melanoma cells [2]): highly inhibitory
heparin | no detectable effect | 
Gly-His-Lys [GHK] | completely inactive | 
insulin A chain: Insulin A chain from Sigma Chemical Co., peptide unrelated to RGDS | completely inactive | 
Arg- Asp [RD] | completely inactive | 
